{"source": "paper PMC5855950", "about": "(RNA, 2018)", "key": {"[1]": {"test_system": "HBB mRNA", "assay": "Real-time PCR: HBB mRNA expression in HEK293 cells", "assay_type": "cell-based, human", "details": "three repeats", "outline": "(§1)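 RNA was extracted from HEK293 cells with TRIzol. One µg was reverse transcribed using random hexamer primers. GADD45A and HBB transcripts were quantified with TaqMan gene expression probes on a real-time PCR system.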"}, "[2]": {"test_system": "EGFPCAG78-expressing HEK293 cells", "assay": "LDH assay: suppression of death of EGFPCAG78-expressing HEK293 cells", "assay_type": "cell-based, human", "details": "scrambled control, Supplemental Fig. S1", "outline": "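HEK293 cells were grown in DMEM with 10% FBS at 37°C and 5% CO2 and seeded at 1 × 10^5 per well. They were lipofected with pEGFPCAG78, and TAT-peptide was added immediately after at 0.1–25 µM (8 levels). LDH activity in the medium was read at 72 h and normalised to the no-peptide control. IC50 came from variable-slope nonlinear regression; at least 3 repeats.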"}, "[3]": {"test_system": "GADD45A mRNA", "assay": "Real-time PCR: GADD45A mRNA expression in HEK293 cells", "assay_type": "cell-based, human", "details": "three repeats", "outline": "as §1"}, "[4]": {"test_system": "DsRedCAG250 Drosophila", "assay": "Climbing ability assay, DsRedCAG250 Drosophila", "assay_type": "in vivo", "details": "100 µM at third instar larval stage; elav>DsRedCAG250 flies at 5, 10 and 15 dpe", "outline": "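Flies carried elav-GAL4 and UAS-DsRedCAG250 and were reared at 25°C. Larval dosing was a 2 h feed of third instar larvae on peptide in 2% sucrose at room temperature, with climbing tested at 5, 10 and 15 dpe. Adult dosing: 5 or 10 dpe flies were starved 8 h, then fed overnight on peptide-sucrose filter paper, and tested at 10 or 15 dpe.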"}, "[5]": {"test_system": "Htt-exon1Q93 Drosophila", "assay": "Pseudopupil assay, Htt-exon1Q93 Drosophila", "assay_type": "in vivo", "details": "100 µM at third instar larval stage, 1 dpe adults", "outline": "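Flies were raised at 21.5°C. Third instar larvae fed 2 h at room temperature on peptide in 2% sucrose solution. Rhabdomeres per ommatidium were counted by pseudopupil assay at 1 dpe for Htt-exon1Q93 flies and 12 dpe for flMJDQ84 flies. Experiments were repeated at least three times (n = 10 fly heads), as mean ± SEM, one-way ANOVA with Tukey test.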"}}, "data": [{"sequence": "YGRKKRRQRRRGGEDIKSRVEAASILYFIKKK [TAT-BIND-S]", "values": [{"measurement": "HBB mRNA expression", "setting": "[1]", "value": "no significant change"}, {"measurement": "effect on cell death", "setting": "[2]", "value": "did not suppress or elicit cell death"}, {"measurement": "GADD45A mRNA expression", "setting": "[3]", "value": "no significant change"}, {"measurement": "climbing defects, larval treatment", "setting": "[4]", "value": "had no effect"}, {"measurement": "retinal degeneration, Htt-exon1Q93", "setting": "[5]", "value": "but not TAT-BIND-S"}]}]}
